ChEMBL document CHEMBL1141656, “N-{[(6-substituted-1,3-benzothiazole-2-yl)amino]carbonothioyl}-2/4-substituted benzamides: synthesis and pharmacological evaluation” (Eur J Med Chem, 2008)

Columns and labels:
Mus musculus [1] = assay: Anticonvulsant activity in ip dosed CF1 albino mouse assessed as minimum effective dose after 0.5 hrs by MES screen test; assay type: functional
Summary of the method: (§1)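 Mice given test compounds i.p. at 30, 100 and 300 mg/kg (one to four mice per dose), suspended in 1% Tween 80 or 0.5% methylcellulose–water. Maximal electroshock seizure test, read at 0.5 and 4 h after dosing. Value is the lowest dose protecting half or more of the mice.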

Mus musculus [2] = assay: Anticonvulsant activity in ip dosed CF1 albino mouse assessed as minimum effective dose after 4 hrs by MES screen test; assay type: functional; summary of the method: as §1
Mus musculus [3] = assay: Anticonvulsant activity in ip dosed CF1 albino mouse assessed as minimum effective dose after 0.5 hrs by scPTZ test; assay type: functional
Summary of the method: (§2)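 Mice dosed i.p. at 30, 100 and 300 mg/kg in 1% Tween 80 or 0.5% methylcellulose–water, then challenged 0.5 and 4 h later. PTZ in 0.9% NaCl was injected s.c. at the posterior midline. Mice were watched for 30 min. Protection meant no clonic spasm lasting at least 5 s. Value is the minimum dose active in half or more of the mice.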

Mus musculus [4] = assay: Anticonvulsant activity in ip dosed CF1 albino mouse assessed as minimum effective dose after 4 hrs by scPTZ test; assay type: functional; summary of the method: as §2
Mus musculus [5] = organism: Mus musculus; assay: Neurotoxicity in CF1 albino mouse after 0.5 hrs by rotarod test; assay type: toxicity, organism-based; details: in vivo
Mus musculus [6] = organism: Mus musculus; assay: Neurotoxicity in CF1 albino mouse after 4 hrs by rotarod test; assay type: toxicity, organism-based; details: in vivo
Rattus norvegicus [7] = assay: Hepatotoxicity in Sprague-Dawley rat assessed as total protein level per 100 ml of blood at 30 mg/kg, po after 15 days; assay type: toxicity, organism-based; parameters: dose 30 mg/kg, route oral; details: in vivo, 360 h
Summary of the method: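 Rats given 30 mg/kg/day p.o. in methylcellulose for two weeks, then anesthetized with ether. Blood was collected from the liver. SGOT, SGPT, alkaline phosphatase, total protein and albumin were measured by reported methods.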

Rattus norvegicus [8] = organism: Rattus norvegicus; assay: Hepatotoxicity in Sprague-Dawley rat assessed as presence of normal hepatic parenchyma with portal triad and central vein by histopathological study; assay type: toxicity, organism-based; details: in vivo
Summary of the method: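 Rats were dosed chronically and sacrificed under light ether anesthesia 24 h after the last dose. Livers were removed, washed in normal saline and embedded in paraffin. Sections 5–6 thick were cut, stained with haematoxylin and eosin, and examined microscopically.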

Rattus norvegicus [9] = assay: Antidepressant activity in Wistar rat assessed as mean average immobility time during 5 mins of test period at 30 mg/kg, po after 30 mins by forced-swimming test; assay type: functional

O=C(NC(=S)Nc1nc2ccc(F)cc2s1)c1ccccc1
Activity (Mus musculus [1]): 30 mg/kg
Activity (Mus musculus [2]): 30 mg/kg
Activity (Mus musculus [3]): 30 mg/kg
Activity (Mus musculus [4]): 100 mg/kg
Activity (Mus musculus [5]): Not Active
Activity (Mus musculus [6]): Not Active
Activity (Rattus norvegicus [7]): 1.8 g
Activity (Rattus norvegicus [8]): Non-toxic
Activity (Rattus norvegicus [9]): 24 s

COc1ccc(C(=O)NC(=S)Nc2nc3ccc(Cl)cc3s2)cc1
Activity (Mus musculus [1]): 30 mg/kg
Activity (Mus musculus [2]): 30 mg/kg
Activity (Mus musculus [3]): 30 mg/kg
Activity (Mus musculus [4]): 100 mg/kg
Activity (Mus musculus [5]): Not Active
Activity (Mus musculus [6]): Not Active
Activity (Rattus norvegicus [7]): 1.79 g
Activity (Rattus norvegicus [8]): Non-toxic
Activity (Rattus norvegicus [9]): 34.2 s

O=C(NC(=S)Nc1nc2ccc(Cl)cc2s1)c1ccccc1
Activity (Mus musculus [1]): 300 mg/kg
Activity (Mus musculus [2]): 300 mg/kg
Activity (Mus musculus [3]): 100 mg/kg
Activity (Mus musculus [4]): 300 mg/kg
Activity (Rattus norvegicus [8]): Non-toxic
Activity (Rattus norvegicus [9]): 29 s

Cc1ccc2nc(NC(=S)NC(=O)c3ccccc3)sc2c1
Activity (Mus musculus [1]): 300 mg/kg
Activity (Mus musculus [2]): 300 mg/kg
Activity (Mus musculus [3]): 300 mg/kg
Activity (Mus musculus [4]): 300 mg/kg
Activity (Rattus norvegicus [8]): Non-toxic
Activity (Rattus norvegicus [9]): 29 s

O=C(NC(=S)Nc1nc2ccc(Br)cc2s1)c1ccccc1Cl
Activity (Mus musculus [1]): 300 mg/kg
Activity (Mus musculus [2]): 300 mg/kg
Activity (Mus musculus [3]): 300 mg/kg
Activity (Mus musculus [4]): 300 mg/kg
Activity (Rattus norvegicus [8]): Non-toxic
Activity (Rattus norvegicus [9]): 22.6 s

COc1ccc(C(=O)NC(=S)Nc2nc3ccc([N+](=O)[O-])cc3s2)cc1
Activity (Rattus norvegicus [8]): Non-toxic
Activity (Rattus norvegicus [9]): 27.8 s

COc1ccc(C(=O)NC(=S)Nc2nc3ccc(C)cc3s2)cc1
Activity (Mus musculus [1]): 300 mg/kg
Activity (Mus musculus [2]): 300 mg/kg
Activity (Rattus norvegicus [8]): Non-toxic
Activity (Rattus norvegicus [9]): 10.2 s

O=C(NC(=S)Nc1nc2ccc(F)cc2s1)c1ccccc1Cl
Activity (Mus musculus [1]): 30 mg/kg
Activity (Mus musculus [2]): 100 mg/kg
Activity (Mus musculus [3]): 100 mg/kg
Activity (Mus musculus [4]): 300 mg/kg
Activity (Mus musculus [5]): Not Active
Activity (Mus musculus [6]): Not Active
Activity (Rattus norvegicus [7]): 1.83 g
Activity (Rattus norvegicus [8]): Non-toxic
Activity (Rattus norvegicus [9]): 25 s

O=C(NC(=S)Nc1nc2ccc(F)cc2s1)c1ccc(Cl)cc1
Activity (Mus musculus [1]): 100 mg/kg
Activity (Mus musculus [2]): 300 mg/kg
Activity (Rattus norvegicus [8]): Non-toxic
Activity (Rattus norvegicus [9]): 24.6 s

Cc1ccc2nc(NC(=S)NC(=O)c3ccccc3Cl)sc2c1
Activity (Mus musculus [1]): 30 mg/kg
Activity (Mus musculus [2]): 30 mg/kg
Activity (Mus musculus [3]): 30 mg/kg
Activity (Mus musculus [4]): 30 mg/kg
Activity (Mus musculus [5]): Not Active
Activity (Mus musculus [6]): Not Active
Activity (Rattus norvegicus [7]): 1.71 g
Activity (Rattus norvegicus [8]): Non-toxic
Activity (Rattus norvegicus [9]): 40.4 s

O=C(NC(=S)Nc1nc2ccc(Cl)cc2s1)c1ccc(Cl)cc1
Activity (Mus musculus [1]): 30 mg/kg
Activity (Mus musculus [2]): 100 mg/kg
Activity (Mus musculus [3]): 100 mg/kg
Activity (Mus musculus [4]): 300 mg/kg
Activity (Mus musculus [5]): Not Active
Activity (Mus musculus [6]): Not Active
Activity (Rattus norvegicus [7]): 1.9 g
Activity (Rattus norvegicus [8]): Non-toxic
Activity (Rattus norvegicus [9]): 20.2 s

Cc1ccc2nc(NC(=S)NC(=O)c3ccc(Cl)cc3)sc2c1
Activity (Mus musculus [1]): 30 mg/kg
Activity (Mus musculus [2]): 100 mg/kg
Activity (Mus musculus [3]): 100 mg/kg
Activity (Mus musculus [4]): 100 mg/kg
Activity (Mus musculus [5]): Not Active
Activity (Mus musculus [6]): Not Active
Activity (Rattus norvegicus [7]): 1.88 g
Activity (Rattus norvegicus [8]): Non-toxic
Activity (Rattus norvegicus [9]): 30 s

COc1ccc(C(=O)NC(=S)Nc2nc3ccc(OC)cc3s2)cc1
Activity (Mus musculus [1]): 300 mg/kg
Activity (Mus musculus [2]): 300 mg/kg
Activity (Mus musculus [3]): 300 mg/kg
Activity (Mus musculus [4]): 300 mg/kg
Activity (Rattus norvegicus [8]): Non-toxic
Activity (Rattus norvegicus [9]): 16.8 s

O=C(NC(=S)Nc1nc2ccc(Cl)cc2s1)c1ccccc1Cl
Activity (Mus musculus [1]): 300 mg/kg
Activity (Mus musculus [2]): 300 mg/kg
Activity (Mus musculus [3]): 300 mg/kg
Activity (Mus musculus [4]): 300 mg/kg
Activity (Rattus norvegicus [8]): Non-toxic
Activity (Rattus norvegicus [9]): 32.6 s

COc1ccc2nc(NC(=S)NC(=O)c3ccccc3)sc2c1
Activity (Mus musculus [1]): 100 mg/kg
Activity (Mus musculus [2]): 100 mg/kg
Activity (Mus musculus [3]): 300 mg/kg
Activity (Mus musculus [4]): 300 mg/kg
Activity (Rattus norvegicus [8]): Non-toxic
Activity (Rattus norvegicus [9]): 19.8 s

O=C(NC(=S)Nc1nc2ccc(Br)cc2s1)c1ccc(Cl)cc1
Activity (Mus musculus [1]): 100 mg/kg
Activity (Mus musculus [2]): 100 mg/kg
Activity (Mus musculus [3]): 300 mg/kg
Activity (Mus musculus [4]): 300 mg/kg
Activity (Rattus norvegicus [8]): Non-toxic
Activity (Rattus norvegicus [9]): 38 s

COc1ccc(C(=O)NC(=S)Nc2nc3ccc(F)cc3s2)cc1
Activity (Rattus norvegicus [8]): Non-toxic
Activity (Rattus norvegicus [9]): 31.2 s

COc1ccc2nc(NC(=S)NC(=O)c3ccccc3Cl)sc2c1
Activity (Mus musculus [1]): 30 mg/kg
Activity (Mus musculus [2]): 100 mg/kg
Activity (Mus musculus [3]): 100 mg/kg
Activity (Mus musculus [4]): 100 mg/kg
Activity (Mus musculus [5]): Not Active
Activity (Mus musculus [6]): Not Active
Activity (Rattus norvegicus [7]): 1.98 g
Activity (Rattus norvegicus [8]): Non-toxic
Activity (Rattus norvegicus [9]): 42.6 s

COc1ccc2nc(NC(=S)NC(=O)c3ccc(Cl)cc3)sc2c1
Activity (Mus musculus [1]): 300 mg/kg
Activity (Mus musculus [2]): 300 mg/kg
Activity (Mus musculus [3]): 300 mg/kg
Activity (Mus musculus [4]): 300 mg/kg
Activity (Rattus norvegicus [8]): Non-toxic
Activity (Rattus norvegicus [9]): 43 s

O=C(NC(=S)Nc1nc2ccc([N+](=O)[O-])cc2s1)c1ccccc1
Activity (Mus musculus [1]): 300 mg/kg
Activity (Mus musculus [2]): 300 mg/kg
Activity (Mus musculus [3]): 300 mg/kg
Activity (Mus musculus [4]): 300 mg/kg
Activity (Rattus norvegicus [8]): Non-toxic
Activity (Rattus norvegicus [9]): 14.8 s

NC(=O)N1c2ccccc2C=Cc2ccccc21 [CARBAMAZEPINE]
Activity (Mus musculus [1]): 30 mg/kg
Activity (Mus musculus [2]): 100 mg/kg
Activity (Mus musculus [3]): 100 mg/kg
Activity (Mus musculus [4]): 100 mg/kg
Activity (Mus musculus [5]): Not Active
Activity (Mus musculus [6]): Not Active
Activity (Rattus norvegicus [8]): Non-toxic

CNCCC(Oc1ccc(C(F)(F)F)cc1)c1ccccc1 (stereo not drawn) [FLUOXETINE]
Activity (Mus musculus [1]): 29.6 mg/kg
Activity (Mus musculus [2]): 14.2 mg/kg

O=C1NC(=O)C(c2ccccc2)(c2ccccc2)N1 [PHENYTOIN]
Activity (Mus musculus [1]): 30 mg/kg
Activity (Mus musculus [2]): 30 mg/kg
Activity (Mus musculus [5]): Not Active
Activity (Mus musculus [6]): Not Active
Activity (Rattus norvegicus [8]): Non-toxic
